Legend:
Format in all cases: functional, cell-based
MDA-MB-231 = assay: Cytotoxicity against human MDA-MB-231 cells assessed as growth inhibition after 24 to 72 hrs by MTT assay
Procedure, shortened: (§1)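 About 5000 cells/well were grown 24 h in RPMI-1640 with 10% FBS, then given fresh medium with compound at various concentrations (from 10 mM DMSO stocks) for 24, 48 and 72 h. MTT (5 mg/mL stock) was added for 2 h and formazan dissolved in DMSO. Absorbance was read at 595 nm and expressed as percent proliferation versus DMSO control.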

MDA-MB-468 = assay: Cytotoxicity against human MDA-MB-468 cells assessed as growth inhibition after 24 to 72 hrs by MTT assay; procedure, shortened: as §1
MCF7 = assay: Cytotoxicity against human MCF7 cells assessed as growth inhibition after 24 to 72 hrs by MTT assay; procedure, shortened: as §1
[1] = Cytotoxicity against human H1299 cells assessed as growth inhibition after 24 to 72 hrs by MTT assay; details: NCI-H1299; procedure, shortened: as §1

## COC(=O)c1cc2c3ccccc3[nH]c2c2cn(C3CCCCC3)c[n+]12
MDA-MB-231
  IC50: > 30 µM
MDA-MB-468
  IC50: 18.2 µM
MCF7
  IC50: > 30 µM
[1]
  IC50: > 30 µM

## COC(=O)c1cc2c3ccccc3n(Cc3cc(OC)c(OC)c(OC)c3)c2c2cn(-c3ccc(Cl)cc3)c[n+]12
MDA-MB-231
  IC50: > 30 µM
MDA-MB-468
  IC50: > 30 µM
MCF7
  IC50: > 30 µM
[1]
  IC50: > 30 µM

## COC(=O)c1cc2c3ccccc3[nH]c2c2cn(-c3ccc(C)cc3Cl)c[n+]12
MDA-MB-231
  IC50: 14 µM
MDA-MB-468
  IC50: > 30 µM
MCF7
  IC50: > 30 µM
[1]
  IC50: > 30 µM

## COC(=O)c1cc2c3ccccc3[nH]c2c2cn(C3CC3)c[n+]12
MDA-MB-231
  IC50: > 30 µM
MDA-MB-468
  IC50: > 30 µM
MCF7
  IC50: > 30 µM
[1]
  IC50: > 30 µM

## COC(=O)c1cc2c3ccccc3[nH]c2c2cn(-c3ccc(Cl)cc3)c[n+]12
MDA-MB-231
  IC50: 9.38 µM
MDA-MB-468
  IC50: 10.2 µM
MCF7
  IC50: 25.7 µM
[1]
  IC50: 15.4 µM

## COC(=O)c1cc2c3ccccc3[nH]c2c2cn(-c3cccc(Br)c3)c[n+]12
MDA-MB-231
  IC50: 17.9 µM
MDA-MB-468
  IC50: 15.1 µM
MCF7
  IC50: > 30 µM
[1]
  IC50: 26.9 µM

## COC(=O)c1cc2c3ccccc3[nH]c2c2cn(C34CC5CC(CC(C5)C3)C4)c[n+]12
MDA-MB-231
  IC50: > 30 µM
MDA-MB-468
  IC50: > 30 µM
MCF7
  IC50: > 30 µM
[1]
  IC50: > 30 µM

## COC(=O)c1cc2c3ccccc3[nH]c2c2cn(Cc3ccc(F)cc3)c[n+]12
MDA-MB-231
  IC50: 12.8 µM
MDA-MB-468
  IC50: > 30 µM
MCF7
  IC50: > 30 µM
[1]
  IC50: > 30 µM

## C=CCn1cc2c3[nH]c4ccccc4c3cc(C(=O)OC)[n+]2c1
MDA-MB-231
  IC50: 23 µM
MDA-MB-468
  IC50: > 30 µM
MCF7
  IC50: > 30 µM
[1]
  IC50: > 30 µM

## COC(=O)c1cc2c3ccccc3[nH]c2c2cn(-c3ccccc3Br)c[n+]12
MDA-MB-231
  IC50: 20.7 µM
MDA-MB-468
  IC50: 11 µM
MCF7
  IC50: > 30 µM
[1]
  IC50: > 30 µM

## COC(=O)c1cc2c3ccccc3[nH]c2c2cn(-c3ccc(F)cc3Br)c[n+]12
MDA-MB-231
  IC50: 10.8 µM
MDA-MB-468
  IC50: 9.51 µM
MCF7
  IC50: 13.3 µM
[1]
  IC50: 16.4 µM

## COC(=O)c1cc2c3ccccc3[nH]c2c2cn(-c3ccccc3I)c[n+]12
MDA-MB-231
  IC50: 7.8 µM
MDA-MB-468
  IC50: 8.02 µM
MCF7
  IC50: 5.96 µM
[1]
  IC50: 6.46 µM

## COC(=O)c1cc2c3ccccc3[nH]c2c2cn(-c3ccc(OC)c(OC)c3)c[n+]12
MDA-MB-231
  IC50: 29.9 µM
MDA-MB-468
  IC50: 11.5 µM
MCF7
  IC50: > 30 µM
[1]
  IC50: 16.4 µM

## COC(=O)c1cc2c3ccccc3[nH]c2c2cn(CCc3ccccc3)c[n+]12
MDA-MB-231
  IC50: > 30 µM
MDA-MB-468
  IC50: > 30 µM
MCF7
  IC50: > 30 µM
[1]
  IC50: > 30 µM

## COC(=O)c1cc2c3ccccc3[nH]c2c2cn(-c3cccc(C(F)(F)F)c3)c[n+]12
MDA-MB-231
  IC50: 14.6 µM
MDA-MB-468
  IC50: 10.5 µM
MCF7
  IC50: > 30 µM
[1]
  IC50: 10.9 µM

## COC(=O)c1cc2c3ccccc3[nH]c2c2cn(Cc3ccc(C)cc3)c[n+]12
MDA-MB-231
  IC50: 11.2 µM
MDA-MB-468
  IC50: > 30 µM
MCF7
  IC50: > 30 µM
[1]
  IC50: > 30 µM

## COC(=O)c1cc2c3ccccc3[nH]c2c2cn(-c3ccc(Cl)cc3C)c[n+]12
MDA-MB-231
  IC50: 23.4 µM
MDA-MB-468
  IC50: 20.2 µM
MCF7
  IC50: > 30 µM
[1]
  IC50: > 30 µM

## COC(=O)c1cc2c3ccccc3[nH]c2c2cn(Cc3ccccc3)c[n+]12
MDA-MB-231
  IC50: 11.8 µM
MDA-MB-468
  IC50: > 9.27 µM
MCF7
  IC50: 6.26 µM
[1]
  IC50: 23.7 µM

## COC(=O)c1cc2c3ccccc3[nH]c2c2cn(-c3ccccc3)c[n+]12
MDA-MB-231
  IC50: > 30 µM
MDA-MB-468
  IC50: 5.82 µM
MCF7
  IC50: > 30 µM
[1]
  IC50: 8.87 µM

## CCN(CC)CCn1cc2c3[nH]c4ccccc4c3cc(C(=O)OC)[n+]2c1
MDA-MB-231
  IC50: > 30 µM
MDA-MB-468
  IC50: > 30 µM
MCF7
  IC50: > 30 µM
[1]
  IC50: > 30 µM
